ChEMBL document CHEMBL1250520, “Antitumor agents. 280. Multidrug resistance-selective desmosdumotin B analogues” (2010)
Active and inactive are the calls of the source. The rule behind the calls is not given here.

Tests used:
[1] = Anticancer activity against vincristine-resistant human Hep3B cells after 3 days by SRB assay; format: functional, Hep 3B2; details: 72 h
[2] = Anticancer activity against human Hep3B cells after 3 days by SRB assay; format: functional, Hep 3B2; details: 72 h
KB = test: Anticancer activity against human KB cells after 3 days by SRB assay; format: functional; details: 72 h, read-out: ED50 (the source's name)
In short: (§1)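 Cells seeded at 1500–7500 per well, compounds added from DMSO-diluted stock, grown 3 days in RPMI-1640 with 25mM HEPES, 0.25% sodium bicarbonate, 10% FBS and kanamycin. Attached cells fixed in cold 50% TCA, stained with 0.4% sulforhodamine B, absorbance read at 562 nm after dye solubilization. ED50 is the 50% growth-reduction concentration, averaged from at least three independent determinations.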

[3] = Anticancer activity against human KBVIN cells after 3 days by SRB assay; format: functional; details: 72 h, read-out: ED50 (the source's name); in short: as §1
KBVIN [4] = test: Inhibition of Pgp efflux pump in human KBVIN cells by calcein AM assay; format: cell-based
In short: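 KB-VIN cells, 10,000 per well, were grown 24 h in RPMI-1640 with 5% FBS. They were preincubated with compounds for 30 min at 37°C, then given fresh medium with 1 µM calcein-AM plus compounds for 30 min at 37°C in the dark. After cold PBS wash and hypotonic Tris-HCl lysis, fluorescence was read at Ex 494/Em 517 nm. Data pooled from two or more independent experiments.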

Hep 3B2 = test: Selectivity ratio of GI50 for human Hep3B cells to ED50 vincristine-resistant Hep3B cells; format: functional
[5] = Selectivity ratio of ED50 for human KB cells to ED50 for human KBVIN cells; format: functional
In short: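 Ratio of KB ED50 to KB-VIN ED50. Both values come from a 3-day sulforhodamine B assay with absorbance read at 562 nm. Cells were seeded at 1500–7500 per well and dosed from DMSO-diluted stock. Each ED50 is the mean of at least three independent determinations.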

KBVIN [6] = test: Induction of apoptosis in human KBVIN cells assessed as DNA fragmentation after 1 days by ELISA; format: functional, cell-based
In short: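 Apoptosis in KB-VIN cells, including co-treatment with verapamil, read out by a Cell Death Detection ELISA PLUS kit.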

SMILES | EC50 (KB) | GI50 [1] | GI50 [2] | EC50 [3] | inhibition (KBVIN [4]) | RatioGI50 (Hep 3B2) | Ratio ED50 [5] | Activity (KBVIN [6])
CC[C@]1(O)C[C@H]2CN(CCc3c([nH]c4ccccc34)[C@@](C(=O)OC)(c3cc4c(cc3OC)N(C=O)[C@H]3[C@@](O)(C(=O)OC)[C@H](OC(C)=O)[C@]5(CC)C=CCN6CC[C@]43[C@@H]65)C2)C1 [VINCRISTINE] |  | 6.86 µM | 0.0029 µM |  |  |  |  | 
CCC1=C(O)c2c(oc(-c3ccc(C)cc3)cc2=O)C(CC)(CC)C1=O [6,8,8-TRIETHYL-4-METHYL DESMOSDUMOTIN B] | 39.2 µM | 0.35 µM | 7.31 µM | 0.08 µM | Active | 21 | 460 | 
CCC1=C(O)c2c(oc(-c3ccccc3)cc2=O)C(CC)(CC)C1=O [6,8,8-TRIETHYL DESMOSDUMOTIN B] | > 237 µM | 1.57 µM | 47.6 µM | 1.07 µM | inactive | 30 | >221 | Active
CC(=O)O[C@H]1C(=O)[C@@]2(C)[C@H]([C@H](OC(=O)c3ccccc3)[C@]3(O)C[C@H](OC(=O)[C@H](O)[C@@H](NC(=O)c4ccccc4)c4ccccc4)C(C)=C1C3(C)C)[C@]1(OC(C)=O)CO[C@@H]1C[C@@H]2O [PACLITAXEL] |  | 16.2 µM | 0.0004 µM |  |  |  |  | 
CCCOc1ccc(-c2cc(=O)c3c(o2)C(CC)(CC)C(=O)C(CC)=C3O)cc1 | > 50.5 µM |  |  | 29.2 µM |  |  | >2 | 
CCC1=C(O)c2c(oc(-c3ccccc3C)cc2=O)C(CC)(CC)C1=O [6,8,8-TRIETHYL-2-METHYL DESMOSDUMOTIN B] | 40.9 µM |  |  | 2.41 µM |  |  | 17 | 

Now from value to compound, other results behind:

EC50 (KB) | SMILES | GI50 [1] | GI50 [2] | EC50 [3] | inhibition (KBVIN [4]) | RatioGI50 (Hep 3B2) | Ratio ED50 [5] | Activity (KBVIN [6])
21.9 µM | CCC1=C(O)c2c(oc(-c3ccc(CC)cc3)cc2=O)C(CC)(CC)C1=O [6,8,8-TRIETHYL-4-ETHYL DESMOSDUMOTIN B] | 0.72 µM | 6.09 µM | 0.07 µM | Active | 8.5 | 320 | 
35.7 µM | CCC1=C(O)c2c(oc(-c3ccc(C(F)(F)F)cc3)cc2=O)C(CC)(CC)C1=O |  |  | 10.3 µM |  |  | 3.5 | 
> 53 µM | CCCc1ccc(-c2cc(=O)c3c(o2)C(CC)(CC)C(=O)C(CC)=C3O)cc1 |  |  | 12.2 µM |  |  | >4 | 
